Experimental data collected from several papers.
Target: Casein kinase I isoform gamma-3 (CSNK1G3, Homo sapiens, UniProt Q9Y6M4)

Compound | read-out | method | concentration | remaining binding
CSc1cccnc1N1CCN(Cc2nc3ccccc3[nH]2)CC1 | cell-free assay | competition with immobilised ligand | 1 µM | 86%
O=C(c1ccc(Nc2ncc(Cl)c(-c3cc4ccccc4s3)n2)cc1)N1CCC(N2CCCC2)CC1 | binding | competition with immobilised ligand | 1 µM | 100%
CC1CCCN1c1nccc(-c2cnn3ncccc23)n1 (centres unmarked) | binding |  | 1 µM | 100%
O=C(NCCCN1CCOCC1)c1ccc(Nc2ncc(Cl)c(-c3ccc(Cl)s3)n2)cc1 | binding | competition with immobilised ligand | 1 µM | 100%
O=C(Nc1c[nH]nc1C(=O)NC1CCNCC1)c1cc(F)cc(F)c1 | binding | competition with immobilised ligand | 1 µM | 98%
N#Cc1ccc(Nc2ccc3[nH]c(=O)[nH]c3c2)c(Cl)c1 | cell-free assay | competition with immobilised ligand | 1 µM | 99%
COc1ccnn2ncc(-c3ccnc(N(C)C)n3)c12 | binding |  | 1 µM | 97%
CNCc1ccccc1-c1csc([C@H](C)Nc2nc(C)nc3cc(OC)c(OC)cc23)c1 | cell-free assay | competition with immobilised ligand | 1 µM | 93%
O=C(c1ccc(Nc2ncc(Cl)c(-c3ccc(Cl)s3)n2)cc1)N1CCC(N2CCCC2)CC1 | binding | competition with immobilised ligand | 1 µM | 100%
C[C@H]1CCN(c2nccc(-c3cnn4ncccc34)n2)C1 | binding |  | 1 µM | 91%
CNC(=O)[C@@H]1CC[C@@H](n2c(-c3ccc4cnccc4c3)nc3ccc(C(=O)NCc4cccc(C(N)=O)c4)cc32)C1 | binding | competition with immobilised ligand | 1 µM | 100%
N[C@H]1CCN(c2nccc(-c3cnn4ncccc34)n2)C1 | binding |  | 1 µM | 100%
CC(=O)N1CCC(c2ccc(C(=O)NC3=NCCN3)cc2C(F)(F)F)CC1 | cell-free assay | competition with immobilised ligand | 1 µM | 100%
FC(F)(F)Oc1cccc(-c2cnc3ccc(-c4ccncc4)nn23)c1 | cell-free assay | competition with immobilised ligand | 5 µM | 84%
COc1cnc(Nc2cccc(S(N)(=O)=O)c2)nc1N1CCN(c2ccccc2)C(=O)C1 | binding | competition with immobilised ligand | 1 µM | 87%
c1cncc(-c2cccc(Nc3nccc(NC4CCCCC4)n3)c2)c1 | binding | competition with immobilised ligand | 10 µM | 100%
CN(CCCC(F)(F)F)c1nccc(-c2cnn3ncccc23)n1 | binding |  | 1 µM | 100%
CCOCCn1cc(C(=O)Nc2ccc(-n3nc(-c4cccnc4)cc3C(F)(F)F)cn2)ccc1=O | cell-free assay | competition with immobilised ligand | 1 µM | 100%
c1cnn2ncc(-c3ccnc(N4CCC45COC5)n3)c2c1 | binding |  | 1 µM | 100%
Cc1c(C(=O)O)cc(-c2ccc(C3CCNCC3)cc2)c2ccc(-c3ccc(C(F)(F)F)cc3)cc12 | cell-free assay | competition with immobilised ligand | 1 µM | 100%
